Experiment [1] in a line: OD615 S. cerevisiae growth inhibition, permissive medium, pilot counter-assay, permissive growth control for S. cerevisiae lifespan shortening project (AID 705;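 active = growth inhibition above 25% in both replicates, a cutoff set 3 SD above the mean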). The following applies: OD615, 24 h, at 10 µM, hits give high values. In a few lines: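 Material: engineered DeaD yeast; Compound: one dose 10 µM, DMSO 0.25% final; Detection: absorbance (optical density) at 615 nm; Buffer or medium: permissive raffinose/galactose medium; Timing: 24 h exposure, 30 °C.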

A short description of experiment [2]: Restrictive medium S. cerevisiae growth inhibition, OD615, pilot screen of yeast lifespan reduction project, restrictive growth control (AID 706;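 active = growth inhibition above a set limit, 3 SD over mean compound inhibition, in both replicates, cut at about 43% in these data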;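 note: modified DeaD lifespan yeast strain shifted to restrictive glucose medium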). The following applies: OD615, 48 h, at 10 µM, hits give high values. Put shortly:
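Buffer or medium: restrictive glucose medium (CSMM-D); test system: modified S. cerevisiae; doses: single dose of 10 µM compound final, 0.25% DMSO; schedule: 48 h compound exposure at 30 °C; detection: absorbance (optical density) measured at 615 nm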

Experiment [3] is described as follows: viability gain of MRP-1-high H69AR cells under doxorubicin, pilot screen, MRP-1 activator project, CellTiter-Glo, duplicate (AID 807;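 active = viability increase at or above a cutoff of the median across tested compounds plus 3 SD, cut at about 8.5% in these data, passing the limit was not always enough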;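 note: compound pretreatment 18-22 h then 72 h combined with doxorubicin; 0% = doxorubicin alone and 100% = vehicle without doxorubicin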). The following applies: H69AR viability with doxorubicin, CellTiter-Glo luminescence; at 10 µM; hits give high values.
A short description of experiment [4]: growth suppression of beta-catenin knockout HCT116, pilot screen, human colon tumor cells (AID 823;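 active = cell viability at or below a set limit in both duplicate runs, the limit being the all-compound median minus 4 SD, cut at about 23% in these data, passing the limit was not always enough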;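 note: 0% = wells killed by 20 µM Hyamine and 100% = untreated DMSO cell wells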). Particulars: CellTiter-Glo, 60 h, at 10 µM, hits give low values.
The nature of experiment [5]: growth suppression of PTEN-deleted HCT116, pilot screen, cell-based, HCT116 clonal line, CellTiter-Glo (AID 824;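 active = viability at or below 27.92% in each of two runs, the all-compound median minus 4 SD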;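 note: 0% = 20 µM Hyamine control and 100% = vehicle cell control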). Particulars: 60 h, at 10 µM, hits give low values.
The nature of experiment [6]: inhibitors of the yeast RAM network, pilot screen, dse1pr::URA3 reporter, 5-FOA selection (AID 869;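 active = inhibition over a set limit, the all-compound mean plus 3 SD, in both replicate runs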;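 note: 0% = DMSO wells with no growth and 100% = 10 µM 1-NA-PP1 with full growth; RAM network block rescues cells from 5-FOA so hits raise OD615 growth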). The following applies: S. cerevisiae dse1pr::URA3 5-FOA growth, OD615, 2 d; at 10 µM; hits give high values; strain carries analog-sensitive mutant Cbk1 kinase.
The nature of experiment [7]: RAM signaling pathway blockade in yeast – S. cerevisiae, Pdr1DBD-CYC8 efflux-inhibited sensitized strain, primary screen (AID 1298).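 Note: 0% = DMSO untreated cells without growth and 100% = 10 µM 1-NA-PP1 full growth; higher means more yeast growth rescued from 5-FOA killing.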 Particulars: S. cerevisiae cbk1-as DSE1-URA3 strain, 5-FOA growth OD615, 2 d; at 50 µM; hits give high values.

Values without a mark were called inactive. Results filed as inconclusive are left out. The source made the active and inactive calls.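 Rule for the calls, unless noted: active = RAM network inhibition above 8.4% in each of two replicates, 3 SD over the compound average; inconclusive = above 8.4% inhibition in only one replicate; inactive = 8.4% inhibition or less in each replicate.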

As for `COc1ccc(N2C(=O)C3CCCN3C2c2cccc(C)c2)cc1` (stereo unspecified), the growth inhibition in experiment [1] was 2.65%; in experiment [2], 15%. In addition, the viability increase in experiment [3] was -3.13%. The viability in experiment [4] is 97.4%; in experiment [5] it was 100%. Further, the inhibition in experiment [6] is 1.83%. The RAM network inhibition in experiment [7] was -1.25%.
Regarding `CC1=C(C(N)=O)C(c2cccc(O)c2)n2nc(CCCO)nc2N1` (stereo unspecified), the growth inhibition in experiment [1] is -9.85%; in experiment [2], -1.35%. In addition, the viability increase in experiment [3] is -1.07%. Also, the viability in experiment [4] was 101%; in experiment [5], 104%. Moreover, the inhibition in experiment [6] is 2.02%. Besides, the RAM network inhibition in experiment [7] is 2.87%.
In the case of `COc1ccc2c(c1)OC1(C)CC2C(C(=O)c2ccccc2OC)C(=O)N1` (stereo unspecified), the growth inhibition was -18.1% in experiment [1] and -9.23% in experiment [2]. For the same compound, the viability increase in experiment [3] is -4.56%. The values for the viability in experiment [4] and in experiment [5] were 80.4% and 67%, respectively. In addition, the inhibition in experiment [6] was -0.025%. In experiment [7], the RAM network inhibition was 1.48%.
Turning to `CC1CCCC(NC(=O)c2ccc(CNc3c(N4CCCC4)c(=O)c3=O)cc2)C1C` (stereo unspecified), the growth inhibition was -6.62% in experiment [1] and 2.02% in experiment [2]. In experiment [3], the viability increase is -2.4%. Moreover, the viability in experiment [4] was 90.7%; in experiment [5], 84.4%. Also, in experiment [6], the inhibition is 2.51%. Also, the RAM network inhibition in experiment [7] is 2.5%.
As to `O=C(Nc1nnc(C2CC2)s1)c1cc(-c2ccccc2)nn1-c1ccccc1`, the growth inhibition was 2.87% in experiment [1] and 30.2% in experiment [2]. Further, in experiment [3], the viability increase is -0.61%. Also, the viability is 76.6% in experiment [4] and 71.9% in experiment [5]. For the same compound, in experiment [6], the inhibition was 2.71%. For the same compound, in experiment [7], the RAM network inhibition was 3.62%.
For `FC(F)Sc1ccc(Nc2ncnc3nc[nH]c23)cc1`, the results for the growth inhibition in experiment [1] and in experiment [2] were 16.9% and 57.8% (active), respectively. In experiment [3], the viability increase is -1.54%. The viability in experiment [4] was 92.8%; in experiment [5], 90.5%. The inhibition in experiment [6] was 1.23%. Also, the RAM network inhibition in experiment [7] was 4.41%.
With `CCOC(=O)Cn1c(=O)oc2cc(S(=O)(=O)N3CCCc4ccccc43)ccc21`, the figures for the growth inhibition in experiment [1] and in experiment [2] were -8.26% and -5.77%, respectively. Besides, the viability increase in experiment [3] is -1.08%. The viability in experiment [4] was 88.2%; in experiment [5] it was 96%. Besides, in experiment [6], the inhibition was 2.77%. Also, in experiment [7], the RAM network inhibition is 6.73%.
For `O=C(Nc1nc2ccccc2s1)c1ccc(Cl)s1`, the growth inhibition is -14.7% in experiment [1] and -29.6% in experiment [2]. Moreover, the viability increase in experiment [3] is -3.11%. Also, the viability was 88.3% in experiment [4] and 77% in experiment [5]. In addition, the inhibition in experiment [6] is 2.79%. Also, the RAM network inhibition in experiment [7] was 1.32%.
`COC(=O)c1oc2ccc(Br)cc2c1NC(=O)CCCN1C(=O)c2ccccc2C1=O`: the growth inhibition is -10.3% in experiment [1] and -14.3% in experiment [2]. The viability increase in experiment [3] was 0.98%. The viability in experiment [4] was 97.7%; in experiment [5] it was 98.5%. The inhibition in experiment [6] is 2.69%. Moreover, the RAM network inhibition in experiment [7] is 7.77%.
`CC(C)(C)c1ccc(S(=O)(=O)N2CCN(CCC#N)CC2)cc1`: the growth inhibition is -8.29% in experiment [1] and -2.35% in experiment [2]. Further, the viability increase in experiment [3] was -2.4%. Besides, the viability in experiment [4] was 100%; in experiment [5], 96.3%. Also, in experiment [6], the inhibition is 0.88%. Moreover, in experiment [7], the RAM network inhibition was 4.27%.
Turning to `N=C1C(c2nc3ccccc3c(=O)[nH]2)=C(O)CN1CCc1ccccc1`, the growth inhibition in experiment [1] was 2.17%; in experiment [2], -7.82%. Moreover, the viability increase in experiment [3] was -3.19%. Besides, the values for the viability in experiment [4] and in experiment [5] were 93.6% and 87.2%, respectively. In addition, the inhibition in experiment [6] is 0.995%. Further, in experiment [7], the RAM network inhibition was 3.92%.
In the case of `Cc1ccc(CN2CCN(CC(=O)N3CCC(C(N)=O)CC3)C2=O)cc1`, the growth inhibition in experiment [1] is 0.425%; in experiment [2], 1.62%. Also, in experiment [3], the viability increase is -0.17%. Further, the viability in experiment [4] was 105%; in experiment [5], 101%. Also, the inhibition in experiment [6] was 2.1%. In addition, the RAM network inhibition in experiment [7] is 3.53%.
Take `CCOc1ccc(C2CC(c3cccc(C)c3)n3nc(N)nc3N2)cc1` (stereo unspecified): the growth inhibition in experiment [1] was 2.79%; in experiment [2], 11.8%. The viability increase in experiment [3] was -0.49%. Further, the results for the viability in experiment [4] and in experiment [5] were 91.7% and 83.2%, respectively. In experiment [6], the inhibition was 1.02%. For the same compound, the RAM network inhibition in experiment [7] was 2.03%.
Turning to `Cc1cc(N2CCCC2)n2nc(C)nc2n1`, the growth inhibition in experiment [1] was -10.1%; in experiment [2], -17.2%. For the same compound, the viability increase in experiment [3] is -0.52%. Also, the viability in experiment [4] is 102%; in experiment [5] it was 101%. Further, the inhibition in experiment [6] was 1.88%. In experiment [7], the RAM network inhibition is 1.98%.
`Cc1cccc(-n2ncc3c(NCCc4ccc(S(N)(=O)=O)cc4)ncnc32)c1`: the growth inhibition in experiment [1] is 2.13%; in experiment [2], 1.53%. Also, the viability increase in experiment [3] was -2.67%. Moreover, the results for the viability in experiment [4] and in experiment [5] were 88.8% and 82%, respectively. In addition, in experiment [6], the inhibition is 1.27%. Besides, the RAM network inhibition in experiment [7] was 4.84%.
For the compound `CC(Cc1c[nH]c2ccccc12)NC(=O)C1CCCNC1=O` (stereo unspecified), the growth inhibition in experiment [1] is -5.75%; in experiment [2], 8.45%. Besides, the viability increase in experiment [3] is -0.46%. Further, the viability is 99.4% in experiment [4] and 103% in experiment [5]. In experiment [6], the inhibition is 1.27%. Moreover, the RAM network inhibition in experiment [7] is 0.66%.
For the compound `COc1cc2c(cc1OC)C(COc1ccc3c(C)cc(=O)oc3c1)N(C(=O)c1ccco1)CC2` (stereo unspecified), the growth inhibition in experiment [1] is -1.62%; in experiment [2] it was -3.73%. For the same compound, the viability increase in experiment [3] is -4.63%. In addition, the viability in experiment [4] is 91.8%; in experiment [5], 87.8%. Also, in experiment [6], the inhibition is 1.6%. Besides, the RAM network inhibition in experiment [7] was 4.74%.
In the case of `O=C(O)C1CCC(=O)N1C1c2ccccc2Oc2ccccc21` (stereo unspecified), the growth inhibition in experiment [1] is 4.23%; in experiment [2] it was 4.63%. Also, in experiment [3], the viability increase is 0.41%. Also, the figures for the viability in experiment [4] and in experiment [5] were 96% and 98.9%, respectively. The inhibition in experiment [6] is 0.57%. Moreover, the RAM network inhibition in experiment [7] was 5.25%.

(Values after PubChem BioAssay.)
